# From PubChem BioAssay
# Hits are enriched below; roughly 1.7% of the tested compounds scored in any of these assays.
# Scp1 inh = inhibitors of human Scp-1 phosphatase | Q9GZU7 | Recombinant Scp1, phosphopeptide, malachite green phosphate absorbance | inhibition, % at 20 µM | 0.88% of 340,000 active | AID 493091;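 active = inhibition above about 50% at 20 µM, limit read from the data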;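 also: plate controls were DMSO wells with enzyme for no effect and wells lacking enzyme for full effect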
# Target sequence (Q9GZU7 76-261 limits assumed): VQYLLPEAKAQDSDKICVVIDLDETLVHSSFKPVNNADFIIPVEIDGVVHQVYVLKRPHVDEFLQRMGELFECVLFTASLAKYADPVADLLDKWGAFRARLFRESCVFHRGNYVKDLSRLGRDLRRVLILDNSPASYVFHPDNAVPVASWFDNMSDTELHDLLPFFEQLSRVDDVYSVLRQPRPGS
#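 Assay system: SCP-1 catalytic fragment, aa 76-261 | Buffer or medium: Tris acetate buffer pH 5.5 with MgCl2 and Tween-20 | Compound: One concentration, 20 µM, with 1.0% DMSO | Also added: Phospho 17-mer peptide substrate | Signal: Absorbance at 630 nm | Incubation: 45 min enzyme reaction at room temperature | Measure: % inhibition of SCP-1 phosphate liberation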
# DNMT1 block = DNMT1 (human) enzyme inhibition | inhibition (reported as % activation of signal), % at 10 µM | P26358 | 0.83% of 360,000 active | DNMT1 molecular beacon, Hinp1I cleavage, fluorescence | AID 588458; in the data active = inhibition above about 50%
# LMPTP block = blocks human LMPTP phosphatase; P24666; recombinant LMPTP-A, OMFP fluorogenic substrate, fluorescence intensity; inhibition, % at 20 µM; 0.22% of 360,000 active;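 active = compounds that cut the enzyme signal by at least half of the control window in the single-dose screen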;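 also: plate controls were DMSO wells with enzyme plus substrate for no effect and substrate without enzyme for full effect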
# Target sequence (P24666 whole entry, looked up): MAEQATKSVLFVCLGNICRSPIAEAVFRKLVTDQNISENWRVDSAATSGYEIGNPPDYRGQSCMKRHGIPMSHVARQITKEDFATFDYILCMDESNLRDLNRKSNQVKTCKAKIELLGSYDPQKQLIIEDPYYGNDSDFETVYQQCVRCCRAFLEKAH
#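 Test system – LMPTP-A phosphatase enzyme · Quantity – 0.625 nM LMPTP-A final · Reagent – OMFP substrate, 400 µM final · Dosing – one test concentration per compound, 20 µM, with 3% DMSO overall · Timing – 50 min enzyme reaction at room temperature, protected from light · Detection – fluorescence intensity · Controls – substrate-only low control, DMSO enzyme-plus-substrate high control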
# SUMO1-SIM PPI = alters human SUMO1 binding to SIM partners. SUMO1 binding to a labelled peptide, TR-FRET, 1 h. inhibition, % at 20 µM. 0.33% of 360,000 active. AID 602429; in the data active = inhibition above about 37%
# Target sequence (P63165 whole entry, looked up): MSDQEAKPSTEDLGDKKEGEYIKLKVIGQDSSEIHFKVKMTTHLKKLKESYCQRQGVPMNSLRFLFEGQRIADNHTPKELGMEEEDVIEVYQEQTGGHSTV
# STEP block = inhibitors of human striatal-enriched phosphatase STEP; P54829; recombinant STEP, OMFP fluorogenic substrate, fluorescence; inhibition, % at 20 µM; 0.25% of 360,000 active; AID 588621;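 active = inhibition at 20 µM, scaled per plate between control wells, above about 37%, limit read from the data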;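 also: 0% = DMSO with enzyme and substrate and 100% = substrate only without enzyme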
#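 material = STEP tyrosine phosphatase | reagent = fluorogenic phosphatase substrate OMFP at 25 µM final | doses = single compound dose of 20 µM, 1% DMSO final | schedule = 20 min reaction, room temperature, in the dark | measured by = fluorescence, 480/540 nm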
# The depositor's hits bear a star; x = not tested or not shown.
SMILES,Scp1 inh,DNMT1 block,LMPTP block,SUMO1-SIM PPI,STEP block
CC(=O)OC[C@@H]1CN(Cc2cccc(C(F)(F)F)c2)C[C@H](n2cnc3c(NCc4ccco4)ncnc32)O1,x,5.4,1.0,-5.3,1.0
Cc1ccc(C(=O)N2CCN(S(=O)(=O)c3ccccc3[N+](=O)[O-])CC2)o1,34.4,13.8,0.1,-1.8,4.3
CCn1cc(C(=O)O)c(=O)c2cc(F)c(N3CCN(C(=S)NC(=O)c4ccccc4Cl)CC3)cc21,-10.7,-0.2,62.5*,26.6,6.5
S=c1[nH]nc(-c2cc(-c3ccccc3)n[nH]2)n1/N=C/c1ccc(Br)s1,0.1,27.8,28.4,60.8*,2.6
COc1ccc2c(c1)[nH]c1c(=O)n(/N=C/c3ccc(OC)c(CN4CCCC4)c3)cnc12,-14.0,-6.5,19.9,-0.9,5.7
CCOC(=O)c1ccc(N2C(=O)c3n[nH]c(C)c3C2c2ccc(OC)cc2)cc1 (centres undefined),-5.8,-1.5,0.5,-1.4,0.1
N#Cc1c(NC(=O)Cn2c(=O)oc3ccccc32)oc(-c2ccccc2)c1-c1ccccc1,-12.2,-9.6,4.6,41.4*,-3.1
CCCNC(=O)C1(C)CCN(C(=O)c2ccc(F)c(Cl)c2)C1 (centres undefined),x,-2.0,-1.8,-2.3,-0.2
CCN1/C(=C2/SC(=S)NC2=O)Sc2ccccc21,-1.7,-0.9,-0.8,5.5,1.0
OC(COc1ccc(Br)cc1)CN1CCC(Cc2ccccc2)CC1 (centres undefined),1.2,-0.8,-1.9,1.2,-1.8
Cc1c(N=Nc2c(-c3ccc([N+](=O)[O-])cc3)[nH]n(C(N)=S)c2=O)cccc1[N+](=O)[O-],93.1*,75.5*,71.0*,21.8,82.0*
CCOC(=O)C1=C(C)NC(C)=C(C(=O)OCC)C1C(=O)OCC(=O)N1CCOCC1,-6.8,1.1,-2.4,1.0,-3.0
CCCc1c(C(=O)N/N=C/c2cccs2)nnn1-c1nonc1N,29.9,19.9,7.3,8.9,1.4
C=CCn1c(COc2ccccc2-c2ccccc2)nnc1SCC(=O)NC(=O)NCc1ccco1,0.6,2.1,1.7,0.0,0.8
CCc1nc2c(OCc3cccc(Cl)c3)cccn2c1N(C)C(=O)CC(C)C,x,-2.5,1.4,-0.6,1.7
CCOc1ccc(S(=O)(=O)Nc2cc(NS(=O)(=O)c3ccc(OCC)cc3)cc(C(=O)O)c2)cc1,54.7*,32.2,16.0,17.1,1.0
C/C(=N/NC(=O)c1cc2ccccc2cc1O)C1C(=O)c2ccccc2C1=O,20.8,-23.6,66.1*,29.5,-1.5
CC(C)CC1=C/C(=C/c2ccc(-c3ccccc3)o2)C(=O)O1,15.4,92.3*,3.8,14.1,4.2
COc1ccccc1N1C(=O)c2cccnc2C1=O,-6.5,-0.8,0.1,-12.6,-3.1
O=C1NN(c2ccc(Cl)c(Cl)c2)C(=O)/C1=C/c1ccc(-c2ccccc2C(=O)O)o1,49.4,59.7*,8.2,29.6,20.3
CCCCCCC(=O)Nc1nc(C)c(-c2csc(Nc3cc(OC)ccc3OC)n2)s1,7.9,-32.0,1.7,70.0*,-1.3
CCN1CCc2nc(N)sc2C1,-11.7,-1.6,1.1,-1.7,96.4*
N#Cc1c(NC(=O)/C=C/C(=O)O)sc2c1CCN(Cc1ccccc1)C2,67.5*,37.0,47.4*,10.2,2.0
NC(=O)c1c(NC(=O)Cn2nc(C(=O)O)c3ccccc3c2=O)sc2c1CCCC2,-5.6,4.8,1.2,9.7,-2.4
Cc1cccc(C)c1NC(=O)C1c2ccccc2OCC(=O)N1CCCN1CCOCC1 (centres undefined),x,x,-2.0,3.1,x
SMILES,Scp1 inh,DNMT1 block,LMPTP block,SUMO1-SIM PPI,STEP block
CN(C(=O)COC(=O)C1CCN(S(=O)(=O)c2ccc3c(c2)OCCO3)CC1)C1CCS(=O)(=O)C1 (centres undefined),-5.7,1.9,0.5,-0.1,-3.5
CCOC(=O)C1=C(C)N=c2s/c(=C\c3ccc(OCC(=O)O)cc3)c(=O)n2C1c1ccc(Cl)cc1 (centres undefined),30.5,7.6,16.7,1.2,33.8
O=C(Nc1c[nH]c(=O)[nH]c1=O)c1ccc2c(c1)C(=O)N(c1cccc([N+](=O)[O-])c1)C2=O,38.2,58.0*,15.8,5.1,6.3
O=C(NC(=S)Nc1cc([N+](=O)[O-])ccc1O)c1ccc2c(c1)OCO2,-4.8,-0.4,58.3*,-6.2,14.3
O=C1NC(=Nc2ccccc2)/C(=C/c2ccco2)S1,3.0,1.3,1.1,-9.6,0.5
Cc1nc2cc(NC(=O)c3ccc(S(=O)(=O)N(C)c4ccccc4)cc3)ccc2o1,-5.9,-6.3,-0.2,4.9,0.3
COc1cccc(-c2nnc3n2N=C(c2cccc(Br)c2)CS3)c1,-4.6,28.6,-2.9,49.4*,-1.0
Cc1noc(C)c1C(=O)N1CCC1(C)C(=O)NS(=O)(=O)Cc1cccc(Cl)c1 (centres undefined),x,3.7,-2.0,8.3,-0.5
COc1ccc(Nc2nc(N3CCCC3)c3ccccc3n2)cc1,3.6,17.2,51.4*,4.2,3.1
CCn1cc(C(=O)O)c(=O)c2cc(F)c(N3CCN(C(=S)Nc4ccc(OC)cc4)CC3)cc21,-12.3,6.4,59.1*,-1.8,-2.4
Cc1ccc(S(=O)(=O)N2[C@H](CC(=O)OCc3ccccc3)OC[C@@H]2C)cc1,x,x,0.9,3.1,x
COc1ccc(C(=O)/C(C#N)=N/Nc2ccc([N+](=O)[O-])cc2)cc1,65.6*,-2.4,73.4*,-60.8,95.8*
CC(C)CNC(=O)C1(C)CCCCCN1C(=O)c1cc(C#N)cs1 (centres undefined),x,3.5,-1.1,-0.6,-1.9
N=c1c(C(=O)NCc2ccco2)cc2c(=O)n3ccccc3nc2n1Cc1ccccc1,7.6,75.5*,58.9*,1.7,3.7
C=CC(=O)Nc1cccc(Oc2ccnc3[nH]ccc23)c1,9.3,20.2,19.2,56.6*,54.2*
C=CCn1c(SCc2nc3sc(C(=O)O)c(C)c3c(=O)[nH]2)nnc1-c1ccccc1,25.8,7.5,0.2,5.5,-0.7
CC(OC(=O)/C(C#N)=C/c1ccc(N(C)C)cc1)C(=O)NCc1ccco1 (centres undefined),x,60.8*,1.7,-6.0,-1.9
O=C(Nc1ccc(C(F)(F)F)cc1)c1ccc(NC(=O)C2CCCO2)cc1 (centres undefined),32.6,9.0,39.7,17.9,51.6*
O=C(OCc1cn([C@H]2CN(C(=O)c3cccs3)[C@@H](c3ccccc3)C[C@@H]2O)nn1)c1ccccc1,x,-4.3,0.2,3.4,1.5
Cc1cc(=O)oc2cc(NC(=O)c3ccccc3OC(F)F)ccc12,-4.4,-9.0,0.9,1.1,0.2
CCC(CO)Oc1cc(NC(=O)c2ccccc2F)c2ncn(C(C)C)c2c1 (centres undefined),4.0,-30.1,-2.3,92.0*,1.8
O=C(O)c1cc(O)c2c(c1)[C@@H]([C@H]1c3cc(C(=O)O)cc(O)c3C(=O)c3c(O[C@@H]4O[C@H](CO)[C@@H](O)[C@H](O)[C@H]4O)cccc31)c1cccc(OC3O[C@H](CO)[C@@H](O)[C@H](O)[C@H]3O)c1C2=O (some centres undefined),92.4*,97.8*,92.4*,119.3*,97.6*
